Data as given in ChEMBL document CHEMBL1140226, “Development of novel G-protein-coupled receptor 54 agonists with resistance to degradation by matrix metalloproteinase” (J Med Chem, 2008).
pEC50, pIC50: −log10 of the molar value.

Columns and labels:
[1] = Stability in mouse serum assessed as half life; format: ADME, cell-free
In short: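 Peptides were incubated in murine serum and the half-life was determined.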

[2] = biological target: T1, KiSS-1 receptor (Homo sapiens, UniProt Q969F8); assay: Displacement of [125I]kisspeptin-15 from human GPR54 expressed in CHO cell membrane; format: cell membranes
T1 sequence (Q969F8 whole entry): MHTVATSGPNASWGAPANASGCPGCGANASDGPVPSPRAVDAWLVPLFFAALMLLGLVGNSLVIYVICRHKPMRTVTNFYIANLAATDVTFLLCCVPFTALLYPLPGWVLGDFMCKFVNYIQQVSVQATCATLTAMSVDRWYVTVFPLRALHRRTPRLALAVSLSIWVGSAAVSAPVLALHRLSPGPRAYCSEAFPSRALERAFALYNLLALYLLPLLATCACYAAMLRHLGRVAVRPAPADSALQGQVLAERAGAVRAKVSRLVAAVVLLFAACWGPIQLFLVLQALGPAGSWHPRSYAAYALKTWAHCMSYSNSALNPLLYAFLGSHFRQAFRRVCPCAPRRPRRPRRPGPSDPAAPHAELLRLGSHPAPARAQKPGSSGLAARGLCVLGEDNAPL

[3] = biological target: T1, KiSS-1 receptor; assay: Ratio of IC50 of compound to IC50 of kisspeptin-10 for human GPR54
[4] = biological target: Matrix metalloproteinase-9 (Homo sapiens) (UniProt P14780); assay: Inhibition of MMP9 at 10 uM by fluorimetric assay; set-up: scale not given: the % may be the effect or the level left
Matrix metalloproteinase-9 (Homo sapiens), sequence (P14780 whole entry): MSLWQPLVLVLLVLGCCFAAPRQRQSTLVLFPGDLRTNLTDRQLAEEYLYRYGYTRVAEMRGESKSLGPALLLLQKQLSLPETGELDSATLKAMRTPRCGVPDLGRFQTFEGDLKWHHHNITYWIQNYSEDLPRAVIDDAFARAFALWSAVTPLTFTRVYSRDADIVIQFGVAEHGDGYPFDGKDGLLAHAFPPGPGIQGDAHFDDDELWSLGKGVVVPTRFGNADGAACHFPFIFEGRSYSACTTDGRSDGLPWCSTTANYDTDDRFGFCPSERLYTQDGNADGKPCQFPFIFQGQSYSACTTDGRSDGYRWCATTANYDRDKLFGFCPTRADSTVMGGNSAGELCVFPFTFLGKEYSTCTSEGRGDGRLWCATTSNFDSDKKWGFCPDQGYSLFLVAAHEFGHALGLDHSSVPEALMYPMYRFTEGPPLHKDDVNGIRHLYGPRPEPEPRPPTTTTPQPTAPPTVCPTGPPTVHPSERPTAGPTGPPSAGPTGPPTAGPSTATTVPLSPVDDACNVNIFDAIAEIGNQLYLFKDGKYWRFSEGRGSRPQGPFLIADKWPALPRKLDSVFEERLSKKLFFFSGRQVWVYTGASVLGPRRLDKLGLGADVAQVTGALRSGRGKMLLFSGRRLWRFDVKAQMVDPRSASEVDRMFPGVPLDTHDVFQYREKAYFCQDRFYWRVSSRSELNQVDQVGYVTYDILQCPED

[5] = biological target: 72 kDa type IV collagenase (Homo sapiens) (UniProt P08253); assay: Inhibition of MMP2 at 10 uM by fluorimetric assay; set-up: scale not given: the % may be the effect or the level left
72 kDa type IV collagenase (Homo sapiens), sequence (P08253 110-660 limits assumed): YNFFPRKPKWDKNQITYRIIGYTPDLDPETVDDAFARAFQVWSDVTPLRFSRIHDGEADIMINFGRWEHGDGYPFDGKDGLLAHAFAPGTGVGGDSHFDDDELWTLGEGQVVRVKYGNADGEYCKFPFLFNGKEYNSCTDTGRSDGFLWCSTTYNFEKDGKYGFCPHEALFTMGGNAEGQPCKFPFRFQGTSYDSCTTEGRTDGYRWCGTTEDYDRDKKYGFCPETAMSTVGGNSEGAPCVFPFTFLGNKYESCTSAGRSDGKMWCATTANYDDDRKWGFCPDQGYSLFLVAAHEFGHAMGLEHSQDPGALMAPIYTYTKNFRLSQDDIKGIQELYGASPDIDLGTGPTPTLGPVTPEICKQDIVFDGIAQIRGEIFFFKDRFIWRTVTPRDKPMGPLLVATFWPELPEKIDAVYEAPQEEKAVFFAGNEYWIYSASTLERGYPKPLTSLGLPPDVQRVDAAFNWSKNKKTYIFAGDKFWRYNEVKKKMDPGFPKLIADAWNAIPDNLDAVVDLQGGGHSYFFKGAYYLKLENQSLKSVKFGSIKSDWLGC

[6] = tested on: Serum; assay: Stability in mouse serum within 1 hr; format: ADME, cell-free
[7] = biological target: T1, KiSS-1 receptor; assay: Agonist activity at human GPR54 expressed in CHO cells assessed as effect on kisspeptin-10-induced response by FLIPR assay; format: functional, cell-based

SMILES | half-life [1] [min] | Activity [4] [%] | Activity [5] [%] | also measured
CC(C)C[C@H](NC(=O)CNC(=O)[C@H](Cc1ccccc1)NC(=O)c1ccc(F)cc1)C(=O)N[C@@H](CCCNC(=N)N)C(=O)N[C@@H](Cc1c[nH]c2ccccc12)C(N)=O |  |  |  | Ratio IC50 [3]: 7.3
CC(C)C/C(=C\CCNC(=O)[C@H](Cc1ccccc1)NC(=O)c1ccc(F)cc1)C(=O)N[C@@H](CCCNC(=N)N)C(=O)N[C@@H](Cc1c[nH]c2ccccc12)C(N)=O | 52 | 98.9 | 94.5 | 
CC(C)C[C@H](NC(=O)CNC(=O)[C@H](Cc1ccccc1)NC(=O)[C@H](CO)NC(=O)[C@H](CC(N)=O)NC(=O)[C@H](Cc1c[nH]c2ccccc12)NC(=O)[C@H](CC(N)=O)NC(=O)[C@@H](N)Cc1ccc(O)cc1)C(=O)N[C@@H](CCCNC(=N)N)C(=O)N[C@@H](Cc1ccccc1)C(N)=O [KISSPEPTIN-10] |  |  |  | pIC50 [2]: 10.15; Stability [6]: Unstable
CC(C)C/C(=C\[C@H](O)CNC(=O)[C@H](Cc1ccccc1)NC(=O)c1ccc(F)cc1)C(=O)N[C@@H](CCCNC(=N)N)C(=O)N[C@@H](Cc1c[nH]c2ccccc12)C(N)=O |  | 103 | 96.9 | 
CC(C)C/C(=C\[C@@H](O)CNC(=O)[C@H](Cc1ccccc1)NC(=O)c1ccc(F)cc1)C(=O)N[C@@H](CCCNC(=N)N)C(=O)N[C@@H](Cc1c[nH]c2ccccc12)C(N)=O | 60 | 104 | 99.1 | 
CC(C)C[C@@H](C[C@H](O)CNC(=O)[C@H](Cc1ccccc1)NC(=O)c1ccc(F)cc1)C(=O)N[C@@H](CCCNC(=N)N)C(=O)N[C@@H](Cc1c[nH]c2ccccc12)C(N)=O | 120 | 100 | 99.3 | 
CC(C)C[C@@H](C[C@@H](O)CNC(=O)[C@H](Cc1ccccc1)NC(=O)c1ccc(F)cc1)C(=O)N[C@@H](CCCNC(=N)N)C(=O)N[C@@H](Cc1c[nH]c2ccccc12)C(N)=O |  | 108 | 96.5 | 
CC(C)C[C@H](C[C@H](O)CNC(=O)[C@H](Cc1ccccc1)NC(=O)c1ccc(F)cc1)C(=O)N[C@@H](CCCNC(=N)N)C(=O)N[C@@H](Cc1c[nH]c2ccccc12)C(N)=O |  | 103 | 98.7 | 
CC(C)C[C@@H](NC(=O)CNC(=O)[C@H](Cc1ccccc1)NC(=O)c1ccc(F)cc1)C(=O)N[C@@H](CCCNC(=N)N)C(=O)N[C@@H](Cc1c[nH]c2ccccc12)C(N)=O |  |  |  | Ratio IC50 [3]: 240; pIC50 [2]: 6.62

Further lines, with some results ahead:

half-life [1] [min] | Activity [4] [%] | Activity [5] [%] | SMILES | also measured
35 |  |  | CC(C)C[C@H](C[C@H](O)CNC(=O)[C@H](Cc1ccccc1)NC(=O)c1ccc(F)cc1)C(=O)N[C@@H](CCCN=C(N)N)C(=O)N[C@@H](Cc1c[nH]c2ccccc12)C(N)=O | pIC50 [2]: 9.62
470 |  |  | CC(C)C[C@@H](C[C@@H](O)CNC(=O)[C@H](Cc1ccccc1)NC(=O)c1ccc(F)cc1)C(=O)N[C@@H](CCCN=C(N)N)C(=O)N[C@@H](Cc1c[nH]c2ccccc12)C(N)=O | pIC50 [2]: 6.42
38 |  |  | CC(C)C[C@H](/C=C/CNC(=O)[C@H](Cc1ccccc1)NC(=O)c1ccc(F)cc1)C(=O)N[C@@H](CCCN=C(N)N)C(=O)N[C@@H](Cc1c[nH]c2ccccc12)C(N)=O | pEC50 [7]: 9.52
1100 |  |  | CC(C)C/C(=C\[C@H](O)CNC(=O)[C@H](Cc1ccccc1)NC(=O)c1ccc(F)cc1)C(=O)N[C@@H](CCCN=C(N)N)C(=O)N[C@@H](Cc1c[nH]c2ccccc12)C(N)=O | 
 | 101 | 101 | CC(C)C[C@H](/C=C/CNC(=O)[C@H](Cc1ccccc1)NC(=O)c1ccc(F)cc1)C(=O)N[C@@H](CCCNC(=N)N)C(=O)N[C@@H](Cc1c[nH]c2ccccc12)C(N)=O | 
45 | 102 | 97.1 | CC(C)C[C@H](CCCNC(=O)[C@H](Cc1ccccc1)NC(=O)c1ccc(F)cc1)C(=O)N[C@@H](CCCNC(=N)N)C(=O)N[C@@H](Cc1c[nH]c2ccccc12)C(N)=O | 
6.6 |  |  | CC(C)C[C@H](NC(=O)CNC(=O)[C@H](Cc1ccccc1)NC(=O)c1ccc(F)cc1)C(=O)N[C@@H](CCCN=C(N)N)C(=O)N[C@@H](Cc1c[nH]c2ccccc12)C(N)=O | pEC50 [7]: 9.35; pIC50 [2]: 9.15
54 | 109 | 96.2 | CC(C)C[C@H](C[C@@H](O)CNC(=O)[C@H](Cc1ccccc1)NC(=O)c1ccc(F)cc1)C(=O)N[C@@H](CCCNC(=N)N)C(=O)N[C@@H](Cc1c[nH]c2ccccc12)C(N)=O | 
